Data set [1] concerns Trypanosoma brucei rhodesiense. Put plainly: Antitrypanosomal activity against Trypanosoma brucei rhodesiense STIB900 bloodstream forms isolated from patient after 70 hrs by microplate alamar blue assay. Type of data set: functional. The following applies: STIB900, 70 h. The gist of the method: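 MEM with 25 mM HEPES, 1 g/L extra glucose, non-essential amino acids, 0.2 mM 2-mercaptoethanol, 1 mM Na-pyruvate, 15% heat-inactivated horse serum; 4×10^3 bloodstream forms per well. Eleven 3-fold dilutions, 100 to 0.002 µg/mL; 70 h, 37°C, 5% CO2. Resazurin added, further 2-4 h; fluorescence ex 536/em 588 nm. IC50 by linear regression from sigmoidal dose-inhibition curves.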

Data set [2] in a line: Selectivity index, ratio of IC50 for rat L6 cells to IC50 for Trypanosoma brucei rhodesiense STIB900 bloodstream forms. Type of data set: toxicity, cell-based. The following applies: read-out: Ratio IC50. The method in brief:
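Ratio of L-6 cytotoxicity IC50 to T. b. rhodesiense STIB900 IC50. L-6: 4000 cells in RPMI 1640 with L-glutamine and 10% FBS, 70 h, then Alamar Blue 2 h. Trypanosomes: 4×10^3 bloodstream forms in supplemented MEM with 15% horse serum, 37°C, 5% CO2, 70 h, then Alamar Blue 2-4 h. Both read by fluorescence (ex 536/em 588 nm) over eleven 3-fold dilutions, 100 to 0.002 µg/mL.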

For data set [3], the system named is Plasmodium falciparum. In words: Antiplasmodial activity against chloroquine-sensitive Plasmodium falciparum NF54 infected in human RBC assessed as reduction in [3H]hypoxanthine incorporation preincubated for 48 hrs followed by [3H]hypoxanthine addition measured after 24 hrs by liquid scintillation counting method. Type of data set: functional. The gist of the method: (§1)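 Erythrocytic P. falciparum in RPMI 1640 without hypoxanthine with HEPES, NaHCO3, neomycin, Albumax (5 g/L) and washed human A+ red cells at 2.5% haematocrit, 0.3% parasitaemia. Compounds from DMSO stocks (10 mg/mL) tested as eleven 3-fold dilutions, 100 to 0.002 µg/mL. Incubation at 37°C under 4% CO2/3% O2/93% N2; 3H-hypoxanthine (0.5 µCi) added at 48 h, 24 h more, scintillation counting; IC50 by linear regression from sigmoidal curves.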

A short description of data set [4]: Selectivity index, ratio of IC50 for rat L6 cells to IC50 for chloroquine-sensitive Plasmodium falciparum NF54 infected in human RBC. The following applies: read-out: Ratio IC50. Type of data set: toxicity, cell-based. The method in brief: (§2)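 Ratio of the IC50 in rat L-6 myoblasts to the P. falciparum IC50. L-6: 4000 cells per well, RPMI 1640 with L-glutamine and 10% FBS, 70 h, Alamar Blue 2 h, fluorescence ex 536/em 588 nm. Both use eleven 3-fold dilutions, 100 to 0.002 µg/mL.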

The subject of data set [5] is Plasmodium falciparum. Put plainly: Antiplasmodial activity against chloroquine/pyrimethamine-resistant Plasmodium falciparum K1 infected in human RBC assessed as reduction in [3H]hypoxanthine incorporation preincubated for 48 hrs followed by [3H]hypoxanthine addition measured after 24 hrs by liquid scintillation counting method. Type of data set: functional. The gist of the method: as §1

Data set [6] in a line: Selectivity index, ratio of IC50 for rat L6 cells to IC50 for chloroquine/pyrimethamine-resistant Plasmodium falciparum K1 infected in human RBC. Type of data set: toxicity, cell-based. The following applies: read-out: Ratio IC50. The method in brief:
as §2

Data set [7] is described as follows: Cytotoxicity against rat L6 cells assessed as growth inhibition after 70 hrs by alamar blue assay. Type of data set: toxicity. The method in brief:
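4000 L-6 cells per well in RPMI 1640 with 1% L-glutamine (200 mM) and 10% FBS. Eleven 3-fold dilutions spanning 100 to 0.002 µg/mL; 70 h incubation, controls checked microscopically. Alamar Blue added for 2 h more; fluorescence ex 536/em 588 nm. IC50 by linear regression from sigmoidal dose-inhibition curves.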
A general note: Resazurin is reduced to fluorescent resorufin, in cell work by metabolically active cells.

A short description of data set [8]: Resistance index, ratio of IC50 for chloroquine/pyrimethamine-resistant Plasmodium falciparum K1 infected in human RBC to IC50 for chloroquine-sensitive Plasmodium falciparum NF54 infected in human RBC. Type of data set: functional. The gist of the method: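 Resistance index is the ratio of the IC50 against K1 to the IC50 against NF54. Both IC50s come from the 3H-hypoxanthine incorporation assay run in parallel on the two strains.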

In ChEMBL document CHEMBL3875207, “New derivatives of 7-chloroquinolin-4-amine with antiprotozoal activity” (Bioorg Med Chem, 2017) one finds IC50, selectivity ratio and Ratio IC50 data, which are given here for 18 molecules.

For `Clc1ccc2c(NCCNCCN3CCCCCC3)ccnc2c1`, the IC50 was 1280 nM in data set [1], 11 nM in data set [3] and 66 nM in data set [5]. The values for the selectivity ratio in data set [2], in data set [4] and in data set [6] were 59.5, 6920 and 1150, respectively. The 50% inhibitory concentration (IC50) at 70 h in data set [7] came to 76100 nM. Besides, the Ratio IC50 in data set [8] was determined as 6.
On to `CCCN(CCC)CCNc1ccnc2cc(Cl)ccc12`, for which the half-inhibitory concentration (IC50) in data set [1] is 140 nM; in data set [3], 3.3 nM; in data set [5] it was 9.8 nM. The selectivity ratio in data set [2] is 107; in data set [4] it was 4530; in data set [6], 1520. The 50% inhibitory concentration (IC50) at 70 h in data set [7] came to 14900 nM. The Ratio IC50 in data set [8] amounted to 2.97.
As for `Clc1ccc2c(NCCCN3CCCCCC3)ccnc2c1`, the concentration for half-maximal inhibition (IC50) in data set [1] came out at 780 nM; in data set [3] it was 6.3 nM; in data set [5] it was 38 nM. In addition, the values for the selectivity ratio in data set [2], in data set [4] and in data set [6] were 25.6, 3170 and 525, respectively. Further, the concentration for half-maximal inhibition (IC50) at 70 h in data set [7] stood at 20000 nM. Also, the Ratio IC50 in data set [8] was determined as 6.03.
On to `Clc1ccc2c(NCCN3CCCCCC3)ccnc2c1`, for which the IC50 in data set [1] was found to be 590 nM; in data set [3], 3.3 nM; in data set [5] it was 16 nM. For the same molecule, the figures for the selectivity ratio in data set [2], in data set [4] and in data set [6] were 22.4, 4010 and 827, respectively. The IC50 at 70 h in data set [7] amounted to 13200 nM. The Ratio IC50 in data set [8] is 4.85.
In the case of `CCN(CC)CCCC(C)Nc1ccnc2cc(Cl)ccc12` (centres undefined) [CHLOROQUINE], the IC50 at 70 h in data set [7] was determined as 90900 nM.
Consider `CCCN(CCC)CC(=O)NCCNc1ccnc2cc(Cl)ccc12`, for which the IC50 in data set [1] was 940 nM; in data set [3], 14 nM; in data set [5] it was 30 nM. The results for the selectivity ratio in data set [2], in data set [4] and in data set [6] were 23.4, 1570 and 732, respectively. Moreover, the half-maximal inhibitory concentration (IC50) at 70 h in data set [7] was 22000 nM. The Ratio IC50 in data set [8] turned out to be 2.14.
`O=C(CN1CCCC1)NCCNc1ccnc2cc(Cl)ccc12`: the half-maximal inhibitory concentration (IC50) is 740 nM in data set [1], 18 nM in data set [3] and 75 nM in data set [5]. Also, the selectivity ratio in data set [2] is 62.7; in data set [4], 2580; in data set [6] it was 618. In data set [7], the half-inhibitory concentration (IC50) at 70 h came out at 46400 nM. In addition, in data set [8], the Ratio IC50 is 4.17.
Consider `Nc1nc(N)nc(Nc2ccc([As]3SCC(CO)S3)cc2)n1` (centres undefined) [MELARSOPROL], for which the selectivity ratio in data set [2] came out at 778. Also, the 50% inhibitory concentration (IC50) at 70 h in data set [7] came to 7780 nM.
For `COc1cc([C@@H]2c3cc4c(cc3[C@H](O)[C@H]3COC(=O)[C@H]23)OCO4)cc(OC)c1OC` [PODOFILOX], in data set [7], the half-maximal inhibitory concentration (IC50) at 70 h was determined as 12 nM.
Regarding `Clc1ccc2c(N3CCN(CCN4CCCCCC4)CC3)ccnc2c1`, the IC50 in data set [1] stood at 1610 nM; in data set [3] it was 70 nM; in data set [5] it was 75 nM. The selectivity ratio is 15.8 in data set [2], 362 in data set [4] and 338 in data set [6]. Also, the IC50 at 70 h in data set [7] was found to be 25400 nM. The Ratio IC50 in data set [8] worked out at 1.07.
Regarding `CCCN(CCC)CCN1CCN(c2ccnc3cc(Cl)ccc23)CC1`, the IC50 stood at 1070 nM in data set [1], 110 nM in data set [3] and 88 nM in data set [5]. Further, the selectivity ratio in data set [2] is 53.1; in data set [4], 517; in data set [6], 646. Moreover, in data set [7], the half-maximal inhibitory concentration (IC50) at 70 h was determined as 56800 nM. Further, in data set [8], the Ratio IC50 is 0.8.
On to `O=C(CN1CCCCC1)NCCNc1ccnc2cc(Cl)ccc12`, for which the results for the IC50 in data set [1], in data set [3] and in data set [5] were 1280 nM, 11 nM and 92 nM, respectively. Also, the selectivity ratio in data set [2] was determined as 18.5; in data set [4] it was 2160; in data set [6] it was 258. Moreover, the IC50 at 70 h in data set [7] turned out to be 23700 nM. Further, in data set [8], the Ratio IC50 turned out to be 8.36.
For `O=C(CN1CCCCCC1)NCCNc1ccnc2cc(Cl)ccc12`, the IC50 in data set [1] worked out at 280 nM; in data set [3] it was 11 nM; in data set [5], 55 nM. Moreover, the selectivity ratio in data set [2] is 50.8; in data set [4] it was 1290; in data set [6] it was 258. Further, the IC50 at 70 h in data set [7] is 14200 nM. Besides, in data set [8], the Ratio IC50 is 5.
With `CN1CCN(CC(=O)NCCNc2ccnc3cc(Cl)ccc23)CC1`, the half-maximal inhibitory concentration (IC50) in data set [1] worked out at 18300 nM; in data set [3] it was 36 nM; in data set [5], 2870 nM. Moreover, the selectivity ratio amounted to 2.08 in data set [2], 1060 in data set [4] and 13.3 in data set [6]. For the same molecule, the half-inhibitory concentration (IC50) at 70 h in data set [7] turned out to be 38000 nM. Further, the Ratio IC50 in data set [8] was 79.7.
For `CN1CCN(CC(=O)N2CCN(c3ccnc4cc(Cl)ccc34)CC2)CC1`, the IC50 in data set [1] is 2020 nM; in data set [3], 140 nM; in data set [5], 280 nM. The selectivity ratio in data set [2] amounted to 39.5; in data set [4], 570; in data set [6], 285. Besides, the half-inhibitory concentration (IC50) at 70 h in data set [7] worked out at 79800 nM. In addition, in data set [8], the Ratio IC50 worked out at 2.
Turning to `CN1CCN(CCCNc2ccnc3cc(Cl)ccc23)CC1`, the half-inhibitory concentration (IC50) was determined as 1140 nM in data set [1], 3.1 nM in data set [3] and 31 nM in data set [5]. Further, the selectivity ratio in data set [2] worked out at 15.9; in data set [4], 5860; in data set [6], 586. Besides, the 50% inhibitory concentration (IC50) at 70 h in data set [7] is 18200 nM. In data set [8], the Ratio IC50 amounted to 10.
For `CN1CCN(CCNc2ccnc3cc(Cl)ccc23)CC1`, the IC50 turned out to be 690 nM in data set [1], 6.6 nM in data set [3] and 36 nM in data set [5]. Further, the selectivity ratio in data set [2] amounted to 24.2; in data set [4], 2540; in data set [6], 465. Further, the half-inhibitory concentration (IC50) at 70 h in data set [7] worked out at 16700 nM. Moreover, the Ratio IC50 in data set [8] turned out to be 5.45.
As for `CCCN(CCC)CC(=O)N1CCN(c2ccnc3cc(Cl)ccc23)CC1`, the IC50 was found to be 1460 nM in data set [1], 230 nM in data set [3] and 310 nM in data set [5]. Besides, the selectivity ratio in data set [2] was found to be 48.3; in data set [4], 306; in data set [6] it was 227. Moreover, in data set [7], the IC50 at 70 h came to 70500 nM. Besides, the Ratio IC50 in data set [8] was determined as 1.35.

Usually IC50 stands for the point on the concentration scale where inhibition reaches its midpoint.
